Results published in ChEMBL document CHEMBL4007477, “Novel 2-phenyl-4,5,6,7-tetrahydro[b]benzothiophene analogues as selective COX-2 inhibitors: Design, synthesis, anti-inflammatory evaluation, and molecular docking studies” (Bioorg Med Chem Lett, 2017).
pIC50: −log10 of the molar value.

What was measured:
[1] = target: T1, COX1 (Prostaglandin G/H synthase 1) (Ovis aries, UniProt P05979); test: Inhibition of ovine COX1 at 60 uM using arachidonic acid as substrate preincubated for 5 mins followed by substrate addition measured after 2 mins by ADHP probe-based fluorescence assay relative to control; settings: sheep, ovine COX1 enzyme
T1 sequence (P05979 whole entry): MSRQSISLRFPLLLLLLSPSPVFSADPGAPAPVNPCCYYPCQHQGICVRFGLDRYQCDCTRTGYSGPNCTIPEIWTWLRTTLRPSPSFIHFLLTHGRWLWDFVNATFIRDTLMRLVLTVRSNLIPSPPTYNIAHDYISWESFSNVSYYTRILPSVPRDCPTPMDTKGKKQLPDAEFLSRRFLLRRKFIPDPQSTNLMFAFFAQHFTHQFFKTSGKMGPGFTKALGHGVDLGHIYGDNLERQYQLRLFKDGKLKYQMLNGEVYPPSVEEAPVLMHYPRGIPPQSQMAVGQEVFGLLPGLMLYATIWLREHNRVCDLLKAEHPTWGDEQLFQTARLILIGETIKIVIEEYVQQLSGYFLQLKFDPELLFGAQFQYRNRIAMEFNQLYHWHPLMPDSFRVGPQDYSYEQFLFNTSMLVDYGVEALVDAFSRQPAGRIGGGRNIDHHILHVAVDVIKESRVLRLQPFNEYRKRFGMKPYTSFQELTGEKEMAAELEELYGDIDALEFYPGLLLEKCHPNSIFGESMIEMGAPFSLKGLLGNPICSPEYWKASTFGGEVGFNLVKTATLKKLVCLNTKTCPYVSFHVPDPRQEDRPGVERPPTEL

[2] = target: T2, Prostaglandin G/H synthase 2 (Homo sapiens) (UniProt P35354); settings: at 60 µM
T2 sequence (whole entry): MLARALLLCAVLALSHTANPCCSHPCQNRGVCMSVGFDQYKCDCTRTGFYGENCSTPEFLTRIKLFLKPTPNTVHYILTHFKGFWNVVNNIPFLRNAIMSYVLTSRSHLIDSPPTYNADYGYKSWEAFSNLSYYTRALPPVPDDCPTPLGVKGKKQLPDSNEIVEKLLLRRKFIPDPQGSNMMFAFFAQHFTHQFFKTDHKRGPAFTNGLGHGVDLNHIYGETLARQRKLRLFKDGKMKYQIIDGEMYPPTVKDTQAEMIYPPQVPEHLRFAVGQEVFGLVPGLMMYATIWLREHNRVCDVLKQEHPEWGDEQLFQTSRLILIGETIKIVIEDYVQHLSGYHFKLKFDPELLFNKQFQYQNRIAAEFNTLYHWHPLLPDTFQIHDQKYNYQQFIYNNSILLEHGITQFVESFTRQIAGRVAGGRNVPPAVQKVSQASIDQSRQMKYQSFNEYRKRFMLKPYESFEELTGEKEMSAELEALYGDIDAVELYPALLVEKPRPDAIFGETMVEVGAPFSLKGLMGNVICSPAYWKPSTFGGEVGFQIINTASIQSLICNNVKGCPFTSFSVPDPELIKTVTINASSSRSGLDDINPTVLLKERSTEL

Rattus norvegicus [3] = test: Antiinflammatory activity in carrageenan-induced Wistar rat paw edema model assessed as rise in paw volume at 150 ug/kg administered 1 hr followed by carrageenan challenge measured at 30 mins by plethysmometer (reference value: 49.5%); assay type: functional
Rattus norvegicus [4] = test: Antiinflammatory activity in carrageenan-induced Wistar rat paw edema model assessed as rise in paw volume at 150 ug/kg administered 1 hr followed by carrageenan challenge measured at 60 mins by plethysmometer (reference value: 52.8%); assay type: functional
Rattus norvegicus [5] = test: Antiinflammatory activity in carrageenan-induced Wistar rat paw edema model assessed as rise in paw volume at 150 ug/kg administered 1 hr followed by carrageenan challenge measured at 180 mins by plethysmometer (reference value: 60.1%); assay type: functional
Rattus norvegicus [6] = test: Antiinflammatory activity in carrageenan-induced Wistar rat paw edema model assessed as rise in paw volume at 150 ug/kg administered 1 hr followed by carrageenan challenge measured at 360 mins by plethysmometer (reference value: 49.3%); assay type: functional
[7] = target: T3, Prostaglandin G/H synthase 1 (Ovis aries, UniProt P05979); test: Inhibition of ovine COX1 using arachidonic acid as substrate preincubated for 5 mins followed by substrate addition measured after 2 mins by ADHP probe-based fluorescence assay
T3 sequence (P05979 whole entry): T1 sequence (P05979 whole entry)

[8] = target: T4, Prostaglandin G/H synthase 2 (Homo sapiens, UniProt P35354); test: Inhibition of human recombinant COX2 using arachidonic acid as substrate preincubated for 5 mins followed by substrate addition measured after 2 mins by ADHP probe-based fluorescence assay
T4 sequence (P35354 whole entry): T2 sequence (whole entry)

[9] = Selectivity index, ratio of IC50 for ovine COX1 to IC50 for human recombinant COX2
Procedure, shortened: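 Selectivity index computed as COX-1 IC₅₀ / COX-2 IC₅₀, using ovine COX-1 and human recombinant COX-2. Each IC₅₀ is a mean of two determinations.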

[10] = Cytotoxicity against mouse RAW264.7 cells assessed as cell viability at 80 uM after 24 hrs by MTT assay relative to control; assay type: cell-based; settings: read-out: Activity
Procedure, shortened: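 MTT viability in RAW 264.7 cells after 24 h exposure to 5, 10, 20, 40, 80 and 160 µM compound.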

SMILES | inhibition at 2 min, 60 µM [1] [%] | inhibition [2] [%] | Activity (Rattus norvegicus [3]) [%] | Activity (Rattus norvegicus [4]) [%] | Activity (Rattus norvegicus [5]) [%] | Activity (Rattus norvegicus [6]) [%] | pIC50 [7] | pIC50 [8] | Ratio IC50 [9] | viability at 24 h, 80 µM [10] [%]
O=C(Oc1ccc([N+](=O)[O-])cc1)c1c(-c2ccccc2)sc2c1CCCC2 | 19.3 | 16.5 | – | – | – | – | – | – | – | –
O=C(Oc1ccc(Br)cc1)c1c(-c2ccccc2)sc2c1CCCC2 | 35.5 | 18.5 | – | – | – | – | – | – | – | –
CC(=O)c1ccc(OC(=O)c2c(-c3ccccc3)sc3c2CCCC3)cc1 | 10.3 | 8.04 | 24.7 | 37.1 | 55.2 | 54.2 | – | – | – | –
O=C(Oc1ccccc1)c1c(-c2ccccc2)sc2c1CCCC2 | 47.1 | 97.6 | 10.6 | 30.2 | 27 | 37 | 4.21 | 6.48 | 184 | 50.8
COC(=O)c1ccc(OC(=O)c2c(-c3ccccc3)sc3c2CCCC3)cc1 | 68.9 | 56.5 | – | – | – | – | – | – | – | –
NS(=O)(=O)c1ccc(OC(=O)c2c(-c3ccccc3)sc3c2CCCC3)cc1 | 69.3 | 89.4 | 21.4 | 21.6 | 21.1 | 31.3 | 4.43 | 6.17 | 54.7 | 83.7
COC(=O)Cc1ccc(OC(=O)c2c(-c3ccccc3)sc3c2CCCC3)cc1 | 7.81 | 15 | – | – | – | – | – | – | – | –
NC(=O)Cc1ccc(OC(=O)c2c(-c3ccccc3)sc3c2CCCC3)cc1 | 1.43 | 38.3 | – | – | – | – | – | – | – | –
O=C(Oc1ccc(Cl)cc1)c1c(-c2ccccc2)sc2c1CCCC2 | 72.4 | 36.8 | – | – | – | – | – | – | – | –
Cc1ccc(-c2cc(C(F)(F)F)nn2-c2ccc(S(N)(=O)=O)cc2)cc1 [CELECOXIB] | – | – | 5.8 | 16.2 | 19.7 | 26.6 | – | – | – | 33.9
CC(C)(C)c1ccc(OC(=O)c2c(-c3ccccc3)sc3c2CCCC3)cc1 | 8.1 | 3.1 | – | – | – | – | – | – | – | –
COc1ccc(OC(=O)c2c(-c3ccccc3)sc3c2CCCC3)cc1 | 10.7 | 41 | – | – | – | – | – | – | – | –
Nc1ccc(OC(=O)c2c(-c3ccccc3)sc3c2CCCC3)cc1 | 88.3 | 32.3 | 29 | 33.1 | 44.9 | 39.9 | – | – | – | –
O=Cc1ccc(OC(=O)c2c(-c3ccccc3)sc3c2CCCC3)cc1 | 11.6 | 10.7 | – | – | – | – | – | – | – | –
N#Cc1ccc(OC(=O)c2c(-c3ccccc3)sc3c2CCCC3)cc1 | 76 | 83.7 | 13.6 | 22 | 21.4 | 28.5 | – | – | – | –
CC(=O)Nc1ccc(OC(=O)c2c(-c3ccccc3)sc3c2CCCC3)cc1 | 36.8 | 75.7 | 10.6 | 30.2 | 27 | 37 | 4.16 | 5.85 | 48.8 | 41.3
CC(=O)c1cccc(OC(=O)c2c(-c3ccccc3)sc3c2CCCC3)c1 | 73.5 | 93.5 | 28.9 | 30.8 | 30.5 | 30.3 | 4.53 | 6.51 | 92.7 | 64.5
Cc1ccc(OC(=O)c2c(-c3ccccc3)sc3c2CCCC3)cc1 | 64 | 47.2 | – | – | – | – | – | – | – | –
